The source made the active and inactive calls.
Experiments:
[1] = Lipophilicity, log P of the compound; format: physicochemical; settings: octanol/water
Mus musculus [2] = experiment: Antinociceptive activity in Swiss mouse by inhibition of acetic acid-induced abdominal constriction at 10 mg/kg, ip after 20 mins; format: functional; settings: Abdomen, route intraperitoneal
How it was run: (§1)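 Male Swiss mice (25–30 g) were pretreated i.p. 30 min before i.p. acetic acid (0.6%): 10 mg/kg for screening, or 3, 6 and 10 mg/kg for dose-response. Controls received vehicle (0.9% NaCl and Tween 80, 10 ml/kg i.p.). Abdominal constrictions plus stretching were counted cumulatively over 20 min at 23 ± 2 °C. Inhibition is relative to controls; ID50 by linear regression.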

Mus musculus [3] = experiment: Antinociceptive activity against formalin-induced pain in ip dosed Swiss mouse assessed as reduction of time spent in paw licking; format: functional; settings: for ED50: read-out: ID50 (the source's name)
How it was run: (§2)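 Swiss mice, 6–8 per group, housed at 22 ± 2 °C on a 12 h light/dark cycle. Compound given i.p. at 6, 10 or 30 mg/kg in Tween 80/0.9% NaCl vehicle (Tween ≤5%) before intraplantar formalin. Licking was scored for the first phase (0–5 min) and second phase (15–30 min). Mean ± SEM of six values; ID50 by linear regression with 95% confidence limits.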

Mus musculus [4] = experiment: Antinociceptive activity in ip dosed Swiss mouse by inhibition of acetic acid-induced abdominal constriction after 20 mins; format: functional; settings: Abdomen, read-out: ID50 (the source's name); how it was run: as §1
Mus musculus [5] = experiment: Antinociceptive activity in Swiss mouse by inhibition of acetic acid-induced abdominal constriction at 100 mg/kg, po after 20 mins; format: functional, Abdomen; set-up: scale not given: the % may be the effect or the level left
How it was run: (§3)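 Oral dosing of male Swiss mice (25–30 g) at 100, 250 and 500 mg/kg, 30 min before i.p. acetic acid (0.6%). Vehicle was Tween 80 in 0.9% NaCl. Abdominal constrictions with stretching were counted cumulatively for 20 min at 23 ± 2 °C. Inhibition is relative to vehicle controls; mean ± SEM of six values.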

Mus musculus [6] = experiment: Antinociceptive activity against glutamate-induced pain in Swiss mouse assessed as reduction in time spent on paw licking and biting at 60 mg/kg, ip; format: functional; set-up: scale not given: the % may be the effect or the level left; settings: route intraperitoneal
How it was run: (§4)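 Dosing was i.p. at 10, 30 or 60 mg/kg, 30 min before intraplantar glutamate (30 µmol/paw) into the right hindpaw. Time spent licking or biting the injected paw was timed from 0 to 15 min. Mean ± SEM of six values; ID50 from linear regression as geometric mean with 95% confidence limits. ANOVA with Newman–Keuls test.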

Mus musculus [7] = experiment: Antinociceptive activity in ip dosed Swiss mouse by inhibition of formalin induced pain after 15 to 30 mins; format: functional; settings: read-out: ID50 (the source's name); how it was run: as §2
Mus musculus [8] = experiment: Antinociceptive activity against capsaicin-induced neurogenic pain in ip dosed Swiss mouse by reduction of paw licking response; format: functional
How it was run: (§5)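 Capsaicin dissolved in absolute ethanol (final ≤5%), injected intraplantarly. Test compound given i.p. at 10, 30 and 60 mg/kg, 30 min before capsaicin, in Tween 80 plus 0.9% NaCl. Time spent licking the injected paw was timed over 5 min. Data are mean ± SEM; ID50 from linear regression as geometric mean with 95% confidence limits. ANOVA with Newman–Keuls test.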

Mus musculus [9] = experiment: Antinociceptive activity in Swiss mouse assessed as reduction in response latency at 10 mg/kg, ip after 30 mins by hot plate method; format: functional, organism-based; set-up: dose 10 mg/kg
How it was run: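 Mice received saline, morphine 10 mg/kg s.c., or test compound 10 mg/kg i.p. 30 min before testing on a hot plate at 56 ± 1 °C. Latency to hindpaw licking, paw shaking or jumping was recorded. Mice with baseline latency above 20 s were excluded; cut-off was 30 s. Mean ± SEM of six values.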

Mus musculus [10] = experiment: Antinociceptive activity in po dosed Swiss mouse by inhibition of acetic acid-induced abdominal constriction; format: functional; settings: Abdomen, read-out: ID50 (the source's name); how it was run: as §3
Mus musculus [11] = experiment: Antinociceptive activity against glutamate-induced pain in Swiss mouse assessed as reduction in time spent on paw licking and biting at 30 mg/kg, ip; format: functional; set-up: scale not given: the % may be the effect or the level left; settings: route intraperitoneal; how it was run: as §4
Mus musculus [12] = experiment: Antinociceptive activity in Swiss mouse by inhibition of acetic acid-induced abdominal constriction at 250 mg/kg, po after 20 mins; format: functional, Abdomen; set-up: scale not given: the % may be the effect or the level left; how it was run: as §3
Mus musculus [13] = experiment: Antinociceptive activity against glutamate-induced pain in Swiss mouse assessed as reduction in time spent on paw licking and biting at 10 mg/kg, ip; format: functional; set-up: scale not given: the % may be the effect or the level left; settings: route intraperitoneal; how it was run: as §4
Mus musculus [14] = experiment: Antinociceptive activity against capsaicin-induced neurogenic pain in Swiss mouse by reduction of paw licking response at 30 mg/kg, ip; format: functional; set-up: scale not given: the % may be the effect or the level left; settings: route intraperitoneal; how it was run: as §5
Mus musculus [15] = experiment: Antinociceptive activity against capsaicin-induced neurogenic pain in Swiss mouse by reduction of paw licking response at 60 mg/kg, ip; format: functional; set-up: scale not given: the % may be the effect or the level left; settings: route intraperitoneal; how it was run: as §5
Mus musculus [16] = experiment: Antinociceptive activity against formalin-induced pain in Swiss mouse assessed as reduction of time spent in paw licking and biting at 30 mg/kg, ip after 15 to 30 mins; format: functional; set-up: scale not given: the % may be the effect or the level left; settings: route intraperitoneal; how it was run: as §2
Mus musculus [17] = experiment: Antinociceptive activity against formalin-induced pain in Swiss mouse assessed as reduction of time spent in paw licking and biting at 10 mg/kg, ip after 15 to 30 mins; format: functional; set-up: scale not given: the % may be the effect or the level left; settings: route intraperitoneal; how it was run: as §2
Mus musculus [18] = experiment: Antinociceptive activity against formalin-induced pain in Swiss mouse assessed as reduction of time spent in paw licking and biting at 30 mg/kg, ip after 0 to 5 mins; format: functional; set-up: scale not given: the % may be the effect or the level left; settings: route intraperitoneal; how it was run: as §2
Mus musculus [19] = experiment: Antinociceptive activity against formalin-induced pain in Swiss mouse assessed as reduction of time spent in paw licking and biting at 10 mg/kg, ip after 0 to 5 mins; format: functional; set-up: scale not given: the % may be the effect or the level left; settings: route intraperitoneal; how it was run: as §2
Mus musculus [20] = experiment: Antinociceptive activity in Swiss mouse by inhibition of acetic acid-induced abdominal constriction at 500 mg/kg, po after 20 mins; format: functional, Abdomen; set-up: scale not given: the % may be the effect or the level left; how it was run: as §3
Mus musculus [21] = experiment: Antinociceptive activity against glutamate-induced pain in ip dosed Swiss mouse assessed as reduction in time spent on paw licking and biting; format: functional; how it was run: as §4
Mus musculus [22] = experiment: Antinociceptive activity in ip dosed Swiss mouse by inhibition of formalin induced pain after 0 to 5 mins; format: functional; settings: read-out: ID50 (the source's name); how it was run: as §2
[23] = read-out: ID50 (the source's name)

## CC(C)COC(=O)/C=C/c1ccc(O)c(O)c1
[1]
  logP: 2.68
Mus musculus [2]
  inhibition in vivo at 10 mg/kg: 52%

## CCOC(=O)/C=C/c1ccc(O)c(O)c1 [ETHYL CAFFEATE]
[1]
  logP: 1.93
Mus musculus [2]
  inhibition in vivo at 10 mg/kg: 58.1%

## CCCCCCCCOC(=O)/C=C/c1ccc(O)c(O)c1
[1]
  logP: 5.02
Mus musculus [2]
  inhibition in vivo at 10 mg/kg: 46.2%

## CC(=O)Oc1ccccc1C(=O)O [ASPIRIN]
[1]
  logP: 0.68
Mus musculus [2]
  inhibition in vivo at 10 mg/kg: 35%
Mus musculus [3]
  ED50: 123 µmol/kg
Mus musculus [4]
  ED50: 125 µmol/kg

## O=C(O)/C=C/c1ccc(O)c(O)c1 [CAFFEIC ACID]
Mus musculus [2]
  inhibition in vivo at 10 mg/kg: 34.6%

## CC(C)CCOC(=O)/C=C/c1ccc(O)c(O)c1
[1]
  logP: 3.21
Mus musculus [2]
  inhibition in vivo at 10 mg/kg: 75.8%

## O=C(/C=C/c1ccc(O)c(O)c1)OCCc1ccccc1 [CAFFEIC ACID PHENETHYL ESTER]
[1]
  logP: 3.36
Mus musculus [2]
  inhibition in vivo at 10 mg/kg: 27.5%

## COC(=O)/C=C/c1ccc(O)c(O)c1 [METHYLCAFFEATE]
[1]
  logP: 1.56
Mus musculus [2]
  inhibition in vivo at 10 mg/kg: 54.5%

## CC(=O)Nc1ccc(O)cc1 [ACETAMINOPHEN]
[1]
  logP: 1.43
Mus musculus [2]
  inhibition in vivo at 10 mg/kg: 38%
Mus musculus [3]
  ED50: 120 µmol/kg
Mus musculus [4]
  ED50: 133 µmol/kg

## CCCCCCCCCCCCOC(=O)/C=C/c1ccc(O)c(O)c1
Mus musculus [5]
  Activity: 22.2%
Mus musculus [6]
  Activity: 65.2%
Mus musculus [7]
  ED50: 23.8 mg/kg
[1]
  logP: 7.04
Mus musculus [8]
  Activity: Dose-dependent effect
Mus musculus [8]; [23]
  ED50: 46.6 mg/kg
Mus musculus [9]
  Activity: inactive
Mus musculus [2]
  inhibition in vivo at 10 mg/kg: 78.8%
Mus musculus [10]
  ED50: ≥ 500 mg/kg
Mus musculus [11]
  Activity: 46.3%
Mus musculus [12]
  Activity: 32.4%
Mus musculus [13]
  Activity: 25.6%
Mus musculus [14]
  Activity: 36.9%
Mus musculus [15]
  Activity: 58.6%
Mus musculus [16]
  Activity: 56.8%
Mus musculus [3]
  Activity: Dose-dependent effect
Mus musculus [4]
  ED50: 5.25 mg/kg
Mus musculus [17]
  Activity: 34.4%
Mus musculus [18]
  Activity: 56.2%
Mus musculus [19]
  Activity: 20.7%
Mus musculus [20]
  Activity: 45.7%
Mus musculus [21]
  Activity: Dose-dependent effect
Mus musculus [21]; [23]
  ED50: 38.4 mg/kg
Mus musculus [22]
  ED50: 26.2 mg/kg

## CC(C)OC(=O)/C=C/c1ccc(O)c(O)c1
[1]
  logP: 2.3
Mus musculus [2]
  inhibition in vivo at 10 mg/kg: 31%

## O=C(/C=C/c1ccc(O)c(O)c1)OCc1ccccc1 [BENZYL CAFFEATE]
[1]
  logP: 3.15
Mus musculus [2]
  inhibition in vivo at 10 mg/kg: 8.8%

## CCCCOC(=O)/C=C/c1ccc(O)c(O)c1 [BUTYL CAFFEATE]
[1]
  logP: 2.99
Mus musculus [2]
  inhibition in vivo at 10 mg/kg: 45%
